Type in all cases: nucleic-acid assay
The test system of experiment [1] is Nucleic Acid. Description: Binding affinity to A3T3 repeat containing DNA5(3) (unknown origin) assessed as cooperativity with DNA at 10 nM by fluorescence titration based McGhee-von Hippel analysis. The essentials:
(§1)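 Ligand at 10 nM in 3.0 mM HEPES, 3.0 mM NaCl, pH 7.0 is stirred 4 h at room temperature in a quartz cell. DNA is added in aliquots, 0–0.8 μM (0–4 μM in A3T3), with 1 h stirring after each addition. Fluorescence is read with 363 nm excitation at 25 °C and ΔF is plotted against A3T3 concentration. Data are fitted to a two-mode (high/low affinity) model. McGhee–von Hippel analysis then gives n, K and ω.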

In experiment [2] the test system is Nucleic Acid. The experiment is described as follows: Binding affinity to A3T3 repeat containing DNA1 (unknown origin) at 10 uM by CD spectroscopy. Summed up:
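CD spectrum of DNA1 (5 μM in A3T3) recorded alone and with ligand at 10 μM (2 equiv relative to A3T3).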

Experiment [3] has as its system Nucleic Acid. The experiment is described as follows: Binding affinity to A3T3 repeat containing DNA5(3) (unknown origin) assessed as association constant for changes at 275 nm at 0 to 4 uM by CD spectroscopy.
For experiment [4], the system named is Nucleic Acid. Description: Binding affinity to A3T3 repeat containing DNA5(3) (unknown origin) assessed as association constant for changes at 327 nm at 0 to 4 uM by CD spectroscopy.
For experiment [5], the system named is Nucleic Acid. Description: Binding affinity to A3T3 repeat containing DNA5(3) (unknown origin) at 0 to 4 uM by CD spectroscopy.
For experiment [6], the system named is Nucleic Acid. The experiment is described as follows: Binding affinity to A3T3 repeat containing DNA5(3) (unknown origin) assessed as quinoline region-induced shift to shorter wavelength (328.5 to 326.5 nm) with % increase in intensity at 5 uM by UV-vis spectroscopy. The essentials:
(§2)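 UV–vis spectra of 5 μM ligand with or without DNA5(3), in 3.0 mM HEPES, 3.0 mM NaCl, pH 7.0, 25 °C. Samples are stirred 7 h at room temperature before measurement. Band shifts and % absorbance change are recorded for the Hoechst and quinoline regions.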

The subject of experiment [7] is Nucleic Acid. The experiment is described as follows: Binding affinity to A3T3 repeat containing DNA5(3) (unknown origin) assessed as Hoechst region-induced shift to longer wavelength (372.5 to 384.5 nm) with increase in intensity at 5 uM by UV-vis spectroscopy. Summed up:
as §2

The subject of experiment [8] is Nucleic Acid. The experiment is described as follows: Binding affinity to A3T3 repeat not-containing DNA0 (unknown origin) assessed as increase in fluorescence intensity at 10 nM by fluorescence titration method. The essentials: as §1
Experiment [9] concerns Nucleic Acid. The experiment is described as follows: Binding affinity to A3T3 repeat containing DNA5(3) (unknown origin) at 5 uM by UV-vis spectroscopy. The essentials:
as §2

The source made the active and inactive calls. The calls are words filed in the database; no cut-off is given here.

For `CN1CCN(c2cc(C(=O)NCCN(CCC(=O)NCCOCCOCCNC(=O)COc3cccnc3)CCC(=O)NCCOCCOCCNC(=O)COc3cccnc3)c3nc(-c4ccc5nc(-c6ccc(O)cc6)[nH]c5c4)[nH]c3c2)CC1`, in the experiment with Nucleic Acid [1], the result was inactive.
Regarding `CN1CCN(c2cc(C(=O)NCCN(CCC(=O)NCCOCCOCCNC(=O)COc3ccc4ncccc4c3)CCC(=O)NCCOCCOCCNC(=O)COc3ccc4ncccc4c3)c3nc(-c4ccc5nc(-c6ccc(O)cc6)[nH]c5c4)[nH]c3c2)CC1`, the result in the experiment on Nucleic Acid [1], in the experiment with Nucleic Acid [5] and with Nucleic Acid [9] was Active. Besides, the result in the experiment on Nucleic Acid [2] and with Nucleic Acid [8] was inactive. Besides, the K in the experiment with Nucleic Acid [3] was 6.5 ×10⁶ /M; in the experiment on Nucleic Acid [4], 3.9 ×10⁵ /M. The figures for the Activity with Nucleic Acid [6] and in the experiment on Nucleic Acid [7] were 43% and 50%, respectively.
Take `CN1CCN(c2cc(C(=O)NCCN(CCC(=O)NCCOCCOCCNC(=O)COc3ccc4ccccc4n3)CCC(=O)NCCOCCOCCNC(=O)COc3ccc4ccccc4n3)c3nc(-c4ccc5nc(-c6ccc(O)cc6)[nH]c5c4)[nH]c3c2)CC1`: in the experiment on Nucleic Acid [1], the outcome was inactive.
Still for that read-out and setting: with `CN1CCN(c2cc(C(=O)NCCN(CCC(=O)NCCOCCOCCNC(=O)COc3ccc4nccnc4c3)CCC(=O)NCCOCCOCCNC(=O)COc3ccc4nccnc4c3)c3nc(-c4ccc5nc(-c6ccc(O)cc6)[nH]c5c4)[nH]c3c2)CC1` the entry was “inactive”.
Regarding `CN1CCN(c2cc(C(=O)NCCN(CCC(=O)NCCOCCOCCNC(=O)COc3ccc4ccccc4c3)CCC(=O)NCCOCCOCCNC(=O)COc3ccc4ccccc4c3)c3nc(-c4ccc5nc(-c6ccc(O)cc6)[nH]c5c4)[nH]c3c2)CC1`, the outcome with Nucleic Acid [1] was Active.
As to `CN1CCN(c2cc(C(=O)NCCN(CCC(=O)NCCOCCOCCNC(=O)COc3ccc4ncccc4c3Br)CCC(=O)NCCOCCOCCNC(=O)COc3ccc4ncccc4c3Br)c3nc(-c4ccc5nc(-c6ccc(O)cc6)[nH]c5c4)[nH]c3c2)CC1`, in the experiment with Nucleic Acid [9], the outcome was inactive.
In the case of `CN1CCN(c2cc(C(=O)NCCN(CCC(=O)NCCOCCOCC(=O)NCCOCCOCCNC(=O)COc3ccc4ncccc4c3)CCC(=O)NCCOCCOCC(=O)NCCOCCOCCNC(=O)COc3ccc4ncccc4c3)c3nc(-c4ccc5nc(-c6ccc(O)cc6)[nH]c5c4)[nH]c3c2)CC1`, the result in the experiment with Nucleic Acid [1] was inactive.
`CN1CCN(c2cc(C(=O)NCCN(CCC(=O)NCCOCCOCCNC(=O)COc3ccc4cnccc4c3)CCC(=O)NCCOCCOCCNC(=O)COc3ccc4cnccc4c3)c3nc(-c4ccc5nc(-c6ccc(O)cc6)[nH]c5c4)[nH]c3c2)CC1`: in the experiment with Nucleic Acid [1], the outcome was Active.
For the compound `CN1CCN(c2cc(C(=O)NCCN(CCC(=O)NCCNC(=O)COc3ccc4ncccc4c3)CCC(=O)NCCNC(=O)COc3ccc4ncccc4c3)c3nc(-c4ccc5nc(-c6ccc(O)cc6)[nH]c5c4)[nH]c3c2)CC1`, the outcome in the experiment with Nucleic Acid [1] was inactive.

Values taken from ChEMBL document CHEMBL3596099, “Strong positive cooperativity in binding to the A3T3 repeat by Hoechst 33258 derivatives attaching the quinoline units at the end of a branched linker” (Bioorg Med Chem, 2015).
